Data on 48 sequences can be found in the EternaBench riboswitch data.

The test system of the data set is MS2 coat protein. The experiment in a line: apparent Kd, MS2 coat protein; higher = weaker binding; RNA-MaP array; FMN 200 µM where present. The essentials:
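Two titrations, one without ligand and one with constant ligand, were run with SNAP-549-labelled MS2 coat protein from 0.7 or 1.5 nM, doubling to 3 µM. The targets were designs transcribed by stalled E. coli RNA polymerase on Illumina sequencing-chip clusters, in 100 mM Tris-HCl pH 7.5, 80 mM KCl, 4 mM MgCl2, BSA, DTT, yeast tRNA and Tween-20. The apparent Kd is the median of filtered per-cluster binding-curve fits, with green signal normalised to red-channel RNA signal and control-cluster median Fmax.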

The mark [1] stands for this setting: designed as: OFF switch for flavin mononucleotide, no ligand.
Where [2] appears, read: ligand present: flavin mononucleotide, designed as: OFF switch for flavin mononucleotide.
The mark [3] stands for this setting: designed as: ON switch for flavin mononucleotide, no ligand.
The mark [4] stands for this setting: ligand present: flavin mononucleotide, designed as: ON switch for flavin mononucleotide.

As for “AGUCGGAGCAGAGGAUAUACAUGAGGAUCACCCAUGUAAUAAAGUGAAGCCUGGAAACAGGUAAUGUAGAAGGCUGCUCCGACA”, the “apparent Kd” value under setting [1] came to 11 nM and the “apparent Kd” value under setting [2] worked out at 84.7 nM.
The matching figures for “ACGUACUGAGGAUAUACGAACAUGUCAAAAGACGUGAAGGGACAUGAGGAUCACCCAUGUAGAAGGCAGUACGA”: 42.2 nM and 194 nM.
On to “AACAUGGUACAGAAGGGCUAUUUAUUUAAUUAUUAUUUAGAACAGCAUAGCAGGAUAUGUUUAACAUGAGGAUCACCCAUGUAC”, for which the “apparent Kd” value was found to be 71.3 nM under setting [3] and 14.7 nM under setting [4].
Consider “CUGUUAUAGGUCCAUUUUUACAACAUGAGGAUCACCCAUGUGCAGGAUAUCGUGUUAAUUUUCAUCGAGAAGGGCAUAGUCACG”, for which the “apparent Kd” value came out at 31.5 nM under setting [1] and 61.2 nM under setting [2].
As to “UGUUGUAUUACAGGAUAUCUAUUAGUAUUAUUUAGAGAAGGGUAUUCACAUGAGGAUCACCCAUGUAUAUACGAGGAAGUUGUG”, the “apparent Kd” value is, setting by setting: under setting [3], 46.9 nM; under setting [4], 48.4 nM.
With “GUCAGCUCGUGAGGAUAUACAACACUGCUUCGGCAGUGUAUUAAGAUCACAUGAGGAUCACCCAUGUAGAAGGCUCGAGCUGAU”, the “apparent Kd” value under setting [1] is 14.6 nM and the “apparent Kd” value under setting [2] was 271 nM.
Regarding “CCAGCGAGUGUGAGGAUAUGCUGGUCCUUGGAUCAGCAGAAGGCACAUGAGGAUCACCCAUGUGAGGACGUUGG”, the “apparent Kd” value is, setting by setting: under setting [1], 28.2 nM; under setting [2], 248 nM.
In the case of “GCUGACGAUGUAGGAUAUCUCGACGAUAAGUCGAGAGAAGGACAUGAGGAUCACCCAUGUACUCUAACGUCAGCGAGGAAACUC”, the “apparent Kd” value is, setting by setting: under setting [1], 17.2 nM; under setting [2], 18.5 nM.
Consider “UGCUGUGUCAGAGGAUAUCUACUAAUAAUCCAUUGCAAAUAGCGAUGGACAUGAGGAUCACCCAUGUAGAAGGCUGUCACAGCA”, for which the “apparent Kd” value is, setting by setting: under setting [1], 110 nM; under setting [2], 120 nM.
For “UCGUUUGUACUAGGAUAUACCGACGAAAGAUCAGUAGAAGGAGUAACAGACAUGAGGAUCACCCAUGUAUGGGUCCUUAAACAA”, the “apparent Kd” value turned out to be 35.8 nM under setting [1] and 217 nM under setting [2].
The matching figures for “AAUAACAGAGGAUAUACUGUUUUAUGUGUUUAUUAUUUUAAACAUGAGGAUCACCCAUGUAGAAGGCUGAAUAA”: 42.6 nM and 42.8 nM.
The matching figures for “GACUUGUUAGGAUAUCUUACUUUUGCAUCAUAGUAACCAUUGGAGAAGGGACAUGAGGAUCACCCAUGUUUGGU”: 34.7 nM and 35 nM.
Turning to “CUCCCGAUCACAGGAUAUGCACAUACAAUUAAGGCAGAAGGGUGAUAGUCGGCCGGACAUGAGGAUCACCCAUGUGCAAGGAUA”, the “apparent Kd” value is, setting by setting: under setting [3], 285 nM; under setting [4], 85.2 nM.
As to “GUAGCAUGCCAAGGAUAUUCAUAUAGUAGGCAAACAUGAGGAUCACCCAUGUAAUGAGAGCACUGGGAGAAGGUGGGAUGCUAC”, the “apparent Kd” value runs as follows: under setting [3], 28.6 nM; under setting [4], 21.4 nM.
“AAUCGCAGUGCAGGAUAUCCAAGGUUUGGCGAAGGAGAAGGGCAUGCGACAUGAGGAUCACCCAUGUAAAGUAUGGCGUCCUCU”: the “apparent Kd” value amounted to 231 nM under setting [1] and 117 nM under setting [2].
As to “AAGCUGGUAGGAUAUGCUAGGGCGAUUAAUACGCCGAUAGUACAUGAGGAUCACCCAUGUAGAAGGGCCAGAAA”, the “apparent Kd” value is, setting by setting: under setting [1], 23.6 nM; under setting [2], 17.8 nM.
As to “GGUGCGUUUGUGAGGAUAUGCUGGUCCUUGGGUCAGCAGAAGGCACAUGAGGAUCACCCAUGUGGUGUCGUACC”, the “apparent Kd” value by setting is: under setting [1], 358 nM; under setting [2], 42.9 nM.
The matching figures for “UGUACGUGAGGAUAUGGACGUAUCGAAGACAAGCUACGAUACCAGAAGGUACAUGAGGAUCACCCAUGUGGUUC”: 376 nM and 370 nM.
As to “GGAGACCUCACAGGAUAUGCUGGACUUUGUCCAGCAGAAGGGUGAAACAUGAGGAUCACCCAUGUAAUGGUCUCCAAAUUUAAU”, the “apparent Kd” value reads like this: under setting [3], 1030 nM; under setting [4], 55.6 nM.
As for “AGUAACAGAGGAUAUACUAUUUUAUGUGUUUGUUAUUUUGAACAUGAGGAUCACCCAUGUAGAAGGCUGAAUAA”, the “apparent Kd” value was 25 nM under setting [1] and 26 nM under setting [2].
For “GUUAAGAACUAAGGAUAUUGAAUACAUAUGUUUAACAUGAGGAUCACCCAUGUGGGUUGCGGUAUCGAGAAGGUAGAAUAAUAG”, the “apparent Kd” value runs as follows: under setting [3], 115 nM; under setting [4], 113 nM.
Turning to “AAUAACAGAGGAUAUACUGUUUUAUGUGUUUGUUAUUUUGAACAUGAGGAUCACCCAUGUAGAAGGCUGAGUAA”, the “apparent Kd” value by setting is: under setting [1], 27.8 nM; under setting [2], 28.4 nM.
As for “UAGCGCUGUCGAGAGGAUAUGCGGUGAUGGACAUGAGGAUCACCCAUGUUAGCGAUAGCAUUACGGUAGAAGGCUCUACAGCUGC”, the “apparent Kd” value runs as follows: under setting [3], 27.6 nM; under setting [4], 13.6 nM.
“ACUUAUCAUGUAGGAUAUGCGUGGCGAAGCUAUGCAGAAGGACAUGAGGAUCACCCAUGUUUUAGCGUCUGCGUACAGAUGCGU”: the “apparent Kd” value came to 54 nM under setting [1] and 192 nM under setting [2].
The matching figures for “CGAUAUAUGAAGGACGGAAACGUACAUGAGGAUCACCCAUGUAGAAGGCGAUCCGCAACGCGGAUCGAGGAUAUAUAGUAUACA”: 24.2 nM and 17.6 nM.
The like results for “UUUUUUGUAGUGAGGAUAUCGUUGUGGAUGUGGAUCGAGAAGGCACAUGAGGAUCACCCAUGUUAGUUGUGGUU” were, in that order, 155 nM and 216 nM.
The matching figures for “AGCACGAAAGUGCAACGAUGUACGAGAAGGACAUGAGGAUCACCCAUGUUGCUGUAACAGCACAUGUAGGAUAUCGUACAUCGA”: 166 nM and 180 nM.
Turning to “GUGUGCAGAGGAUAUACAGAGGAAAAGAAGAAAGAAGAGGGACAUGAGGAUCACCCAUGUAGAAGGCUGAGUGU”, the “apparent Kd” value under setting [1] amounted to 33.9 nM and the “apparent Kd” value under setting [2] is 35.2 nM.
Consider “CUUUUGUGAGGAUAUCAUUAGUAAAUAAAUAAAAUUACUACUGAGAAGGCACAUGAGGAUCACCCAUGUUCCUC”, for which the “apparent Kd” value by setting is: under setting [1], 33.9 nM; under setting [2], 159 nM.
Take “GUGGUUGUCGUAGGAUAUGUAGGAUAUUCCUACAUGAGGAUCACCCAUGUUCGCAUGGAAGAAGGACAGAAGGACGAUGACCAA”: the “apparent Kd” value by setting is: under setting [3], 1160 nM; under setting [4], 9.11 nM.
Consider “UGUCGGAGCAGAGGAUAUACAUGAGGAUCACCCAUGUAAAUGAAAGAUAAGCUGGAAACAGCAAUGUAGAAGGCUGCUCCGACA”, for which the “apparent Kd” value reads like this: under setting [1], 18.4 nM; under setting [2], 88 nM.
The matching figures for “CCUAAGCGAGGAUAUACAUGAGGAUCACCCAUGUCCGCGUUCAUGAGGUUAAGAUCUUGUAGAAGGCGCCAAAA”: 33 nM and 161 nM.
For the sequence “GGGUACAUCGGAGGAUAUCAUGUAACUACAUGAGGAUCACCCAUGUCGAUGGAGACAUCGGAGAUUGAGAAGGCCGAUGUACCG”, the “apparent Kd” value was found to be 261 nM under setting [3] and 10.1 nM under setting [4].
For the sequence “CGCAAUGAUAGAGGAUAUGUUUUACAUGAGGAUCACCCAUGUGUACAUGGAUUAAUAUAUAAGUAACAGAAGGCUAUUCAUGCG”, the “apparent Kd” value came out at 16.7 nM under setting [1] and 15.2 nM under setting [2].
As for “CAGCGAUAGCUGAACAAUCUAUCUGAGGAUAUUCAUAUUAAAACAUGAGGAUCACCCAUGUAUUGGGAGAAGGCAGAUAGAUUG”, the “apparent Kd” value was found to be 42.1 nM under setting [3] and 6.53 nM under setting [4].
In the case of “UUGAUAAGGAGAGGAUAUUGACAUGAGGAUCACCCAUGUACAUGGGAAUAUUUACUGAAUUCUUACGAGAAGGCUUACAUAUUU”, the “apparent Kd” value is, setting by setting: under setting [1], 124 nM; under setting [2], 66.7 nM.
The like results for “GUGGUGCAUAUACGUGGAUGUACAUGAGGAUCACCCAUGUAAGAGGAUAUGCGGAUACUAGCUCAGCAGAAGGCUUACAACUGA” were, in that order, 11.3 nM and 41 nM.
The like results for “AAAACGUGAGGAUAUCCAAUAUAUGACAUGAGGAUCACCCAUGUUUCCACUCGUACCUCCGGAGAAGGCACUUUUU” were, in that order, 54.6 nM and 44.9 nM.
In the case of “GGACGUCUCAUUUACAUGAGGAUCACCCAUGUCGAUAGACAUGAGGAUAUGGAUCCGAAUCGGAUCCAGAAGGCAUGGACGUCC”, the “apparent Kd” value by setting is: under setting [3], 1130 nM; under setting [4], 63.4 nM.
As for “UCCUUGUCCUGAGGAUAUCCGUGGUUACCGAAAGGAGAAGGCAGGACAUGAGGAUCACCCAUGUACCCAGAAAACGUGCAGAGA”, the “apparent Kd” value is, setting by setting: under setting [1], 59.3 nM; under setting [2], 467 nM.
Take “CGUGAACAUGAGGAUCACCCAUGUGAAAAACAUAGAGGAUAUGUCACGUGAGUGUAAAAGACAGAAGGCUAUCGUG”: the “apparent Kd” value by setting is: under setting [3], 85.4 nM; under setting [4], 43 nM.
Take “CGGUGCUGAGGAUAUACAUGAGGAUCACCCAUGUGUUCCGGCUAGCUGACUGGCGCUUGUAGAAGGCAGUACUG”: the “apparent Kd” value reads like this: under setting [1], 17.3 nM; under setting [2], 101 nM.
The matching figures for “CCCAUGUGUGUGAGGAUAUGGUCAGUCAUACUCGGCCAGAAGGCACAUGAGGAUCACCCAUGUGGCCUCUCAUC”: 17 nM and 17.8 nM.
The matching figures for “GGACCGCGCAGAGUUGGCGGUCGGCAGGAUAUGACAUGAGGAUCACCCAUGUGAACUCCAUUGGGUCAGAAGGGCCACGACACA”: 22.4 nM and 107 nM.
Turning to “GCAGCUAAUAUUAUACAUGAGGAUCACCCAUGUUACAUGAGUAAGGAUAUUGAUGAUUAUAUAAACAAGAAGGUACGUAGCUGC”, the “apparent Kd” value is, setting by setting: under setting [3], 15.7 nM; under setting [4], 7.49 nM.
“CAUUAUUAUCGAGGAUAUCGUAUUGAGAUACUAUGAGAAGGCGGGAUAAACAUGAGGAUCACCCAUGUGAGCCGGAUGCUUGUG”: the “apparent Kd” value by setting is: under setting [1], 17.1 nM; under setting [2], 14.8 nM.
Turning to “UCGUGGUUAGGAUAUACAUGAGGAUCACCCAUGUGUGGCAGGGAGCGCCGACGGGCUUGUAGAAGGGAUGCGCA”, the “apparent Kd” value reads like this: under setting [1], 40.4 nM; under setting [2], 39.6 nM.
The matching figures for “ACAGCGUGAGGAUAUACAUGAGGAUCACCCAUGUAUGGCAGGUUAUCCUGUCGUAAGUGUAGAAGGCACGCUGU”: 20.4 nM and 58.5 nM.
